Data as given in ChEMBL document CHEMBL4699573, “Design, Synthesis, and Pharmacological Evaluation of Analogues Derived from the PLEV Tetrapeptide as Protein-Protein Interaction Modulators of Voltage-Gated Sodium Channel 1.6” (J Med Chem, 2020).
Active and inactive are the calls of the source. The calls are words filed in the database; no cut-off is given here. Residues, ends and D or L forms follow the SMILES beside them. *: point of attachment. Adamantane1carbonyl = O=C(C12CC3CC(CC(C3)C1)C2)*; OtBu = CC(C)(C)O*

Key:
HEK293 [1] = test: Modulation of recombinant human FGF141b (1 to 252 residues)-recombinant human Nav1.6 C-terminal tail (1763 to 1976 residues) protein-protein interaction expressed in HEK293 cells assessed as relative luminescence value at 50 uM measured at 2 mins interval for 20 mins by split-luciferase complementation assay relative to control; type: cell-based; details: filed as modulator, time min 2-20
In short: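 Double-stable HEK293 line expressing CLuc-FGF14 and CD4-Nav1.6-C-tail-NLuc, kept on G418 and puromycin. Cells seeded for 24 h, then given compound for 1 h in serum-free, phenol red-free DMEM/F12 with a final 0.5% DMSO: 50 μM for screening, 0.25–100 μM over eight concentrations for dose-response; n = 4. D-luciferin added and read every 2 min for 20 min at 37 °C. Peak luminescence expressed as percent of per-plate DMSO mean (n = 32). IC50 from four-parameter nonlinear fit. At least 3 experiments.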

HEK293 [2] = test: Inhibition of full-length Photinus pyralis luciferase transfected in HEK293 cells at 25 uM incubated for 1 hrs by split-luciferase complementation assay; type: cell-based
In short: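 HEK293 cells transfected with full-length Photinus pyralis luciferase, then treated 1 h with 25 μM compound (n = 4) or 0.5% DMSO (n = 32). Luminescence read after D-luciferin addition, as in the LCA, normalized to per-plate DMSO controls. One-way ANOVA with Dunnett's test.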

[3] = target: T1, Fibroblast growth factor 14 (Homo sapiens) (UniProt Q92915); test: Binding affinity to human recombinant FGF14 expressed in Escherichia coli BL21 assessed as assessed as induction of protein denaturation by measuring change in melting temperature at 50 uM by fluorescent dye based thermal shift assay; details: filed as modulator
T1 sequence (whole entry): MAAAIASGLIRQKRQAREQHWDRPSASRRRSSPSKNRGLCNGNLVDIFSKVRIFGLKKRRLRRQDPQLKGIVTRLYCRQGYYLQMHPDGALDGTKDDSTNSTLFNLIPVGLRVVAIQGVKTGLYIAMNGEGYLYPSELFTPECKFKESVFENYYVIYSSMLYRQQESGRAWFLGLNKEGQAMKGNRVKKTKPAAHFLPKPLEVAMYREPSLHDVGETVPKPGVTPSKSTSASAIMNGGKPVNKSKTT

[4] = target: T2, Sodium channel protein type 8 subunit alpha (Homo sapiens, UniProt Q9UQD0); test: Binding affinity to human recombinant Nav1.6 C-terminal domain expressed in Escherichia coli BL21 assessed as assessed as induction of protein denaturation by measuring change in melting temperature at 10 uM by fluorescent dye based thermal shift assay; details: filed as modulator, dose 50.0 µM
Target sequence in this assay (Q9UQD0 whole entry, looked up, the tested form may be a part): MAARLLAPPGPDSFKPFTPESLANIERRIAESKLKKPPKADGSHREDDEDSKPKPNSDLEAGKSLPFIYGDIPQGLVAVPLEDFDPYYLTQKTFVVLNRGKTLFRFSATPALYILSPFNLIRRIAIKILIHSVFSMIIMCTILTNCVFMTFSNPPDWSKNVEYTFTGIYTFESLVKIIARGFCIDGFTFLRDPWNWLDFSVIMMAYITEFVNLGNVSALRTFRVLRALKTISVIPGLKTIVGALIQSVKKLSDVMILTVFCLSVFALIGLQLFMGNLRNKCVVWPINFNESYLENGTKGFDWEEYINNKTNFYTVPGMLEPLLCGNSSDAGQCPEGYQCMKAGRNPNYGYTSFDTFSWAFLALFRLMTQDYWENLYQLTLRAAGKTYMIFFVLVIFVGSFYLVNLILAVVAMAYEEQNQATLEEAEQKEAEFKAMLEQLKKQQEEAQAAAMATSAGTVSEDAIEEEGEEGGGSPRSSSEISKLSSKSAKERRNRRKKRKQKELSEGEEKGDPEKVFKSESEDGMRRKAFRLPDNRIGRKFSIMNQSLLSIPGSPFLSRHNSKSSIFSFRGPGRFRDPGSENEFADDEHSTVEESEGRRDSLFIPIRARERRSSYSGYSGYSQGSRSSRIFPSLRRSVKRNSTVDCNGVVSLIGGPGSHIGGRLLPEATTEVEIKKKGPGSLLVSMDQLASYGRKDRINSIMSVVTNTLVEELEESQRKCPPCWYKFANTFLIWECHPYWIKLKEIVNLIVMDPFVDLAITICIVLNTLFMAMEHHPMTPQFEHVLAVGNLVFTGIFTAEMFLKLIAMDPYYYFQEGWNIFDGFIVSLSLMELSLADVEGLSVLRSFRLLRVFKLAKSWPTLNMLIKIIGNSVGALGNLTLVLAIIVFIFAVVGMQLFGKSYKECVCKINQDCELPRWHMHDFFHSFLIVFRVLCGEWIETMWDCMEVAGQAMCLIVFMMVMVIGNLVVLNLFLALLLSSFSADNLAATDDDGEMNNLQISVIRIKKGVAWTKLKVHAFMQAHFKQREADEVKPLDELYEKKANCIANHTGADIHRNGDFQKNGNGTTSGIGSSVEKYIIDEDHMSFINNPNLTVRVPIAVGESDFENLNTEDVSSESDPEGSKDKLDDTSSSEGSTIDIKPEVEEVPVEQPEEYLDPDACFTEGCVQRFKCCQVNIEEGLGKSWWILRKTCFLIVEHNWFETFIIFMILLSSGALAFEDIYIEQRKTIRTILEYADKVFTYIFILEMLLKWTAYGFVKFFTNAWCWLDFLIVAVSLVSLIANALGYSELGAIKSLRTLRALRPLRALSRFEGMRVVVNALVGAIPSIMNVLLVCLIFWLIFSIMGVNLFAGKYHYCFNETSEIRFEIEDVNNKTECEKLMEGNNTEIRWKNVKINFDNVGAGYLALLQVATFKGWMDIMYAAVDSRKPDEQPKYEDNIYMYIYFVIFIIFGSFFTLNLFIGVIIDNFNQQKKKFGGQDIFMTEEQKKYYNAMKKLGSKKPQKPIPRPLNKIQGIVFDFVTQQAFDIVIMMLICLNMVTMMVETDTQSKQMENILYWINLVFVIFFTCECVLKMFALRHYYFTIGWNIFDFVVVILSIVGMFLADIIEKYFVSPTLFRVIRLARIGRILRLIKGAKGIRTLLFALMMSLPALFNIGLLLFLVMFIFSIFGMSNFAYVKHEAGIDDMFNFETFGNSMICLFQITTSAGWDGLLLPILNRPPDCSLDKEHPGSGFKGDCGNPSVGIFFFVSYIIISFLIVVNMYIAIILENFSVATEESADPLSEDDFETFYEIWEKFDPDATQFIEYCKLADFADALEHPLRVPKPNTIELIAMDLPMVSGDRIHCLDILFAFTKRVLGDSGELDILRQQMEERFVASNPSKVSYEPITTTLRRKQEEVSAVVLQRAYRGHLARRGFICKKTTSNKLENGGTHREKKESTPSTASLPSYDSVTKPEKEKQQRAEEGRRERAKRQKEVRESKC

[5] = target: T3, Fibroblast growth factor 14 (Homo sapiens, UniProt Q92915); test: Binding affinity to human recombinant FGF14 expressed in Escherichia coli BL21 assessed as dissociation constant by SPR analysis
T3 sequence (Q92915 whole entry): T1 sequence (whole entry)
In short: (§1)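 Biacore T100 runs with FGF14 (17,896 RU) or Nav1.6 C-tail (6,800 RU) amine-coupled on CM5 at pH 5.5. Compounds at 0.195–200 μM in PBS, 0.005% Tween-20, 2% DMSO; 50 μL/min at 25 °C. 120 s association, 150 s dissociation, DMSO calibration, blank subtraction. Rates from a Langmuir 1:1 fit; KD averages the kinetic and steady-state values. At least duplicate experiments.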

[6] = target: T2, Sodium channel protein type 8 subunit alpha; test: Binding affinity to human recombinant Nav1.6 C-terminal domain expressed in Escherichia coli BL21 assessed as dissociation constant by SPR analysis; in short: as §1
Target sequence in this assay (Q9UQD0 whole entry, the tested form may be a part): as the sequence (Q9UQD0 whole entry, looked up, the tested form may be a part) above

[7] = target: T2, Sodium channel protein type 8 subunit alpha; test: Binding affinity to human recombinant Nav1.6 C-terminal domain expressed in Escherichia coli BL21 assessed as association rate constant by SPR analysis; details: filed as modulator; in short: as §1
Target sequence in this assay (Q9UQD0 whole entry, looked up, the tested form may be a part): as above

[8] = target: T2, Sodium channel protein type 8 subunit alpha; test: Binding affinity to human recombinant Nav1.6 C-terminal domain expressed in Escherichia coli BL21 assessed as dissociation rate constant by SPR analysis; details: filed as modulator; in short: as §1
Target sequence in this assay (Q9UQD0 whole entry, looked up, the tested form may be a part): as above

[9] = target: T4, Fibroblast growth factor 14/SCN8A (Homo sapiens) (UniProt Q9UQD0+Q92915); test: Modulation of human recombinant FGF14-Nav1.6 C-terminal domain expressed in Escherichia coli BL21 (DE3) protein-protein interaction assessed as association rate constant by SPR analysis (reference value: 2.18X10^4 +/- 1.6X10^2 /M/s); details: filed as modulator
In short: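 FGF14 at 15.6–1500 nM, premixed with 10 μM compound or DMSO, flowed over CM5-bound Nav1.6 C-terminal tail (934 RU). Final 2.1% DMSO, 25 °C, 50 μL/min, 120 s association and 150 s dissociation. Blank-subtracted sensorgrams fitted to a Langmuir 1:1 model.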

[10] = target: T2, Sodium channel protein type 8 subunit alpha; test: (§2) Modulation of recombinant human Nav1.6 C-terminal tail (1763 to 1976 residues) expressed in HEK293 cells assessed as peak current density at 10 uM incubated for 30 mins by whole cell patch clamp electrophysiology assay (reference value: -50.1 +/- 3.1 pA/pF); type: cell-based; details: filed as modulator
In short: (§3)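 Stable HEK-Nav1.6 cells without FGF14, incubated at least 30 min in extracellular solution (mM: 140 NaCl, 3 KCl, 1 MgCl2, 1 CaCl2, 10 HEPES, 10 glucose, pH 7.3) with compound (10 or 30 μM) or 0.1% DMSO. Whole-cell recording with Cs-methanesulfonate/EGTA/NaCl/HEPES pipette solution, 70–80% compensation. Steps −100 to +60 mV; tau measured at −10 mV. Student's t-test.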
Target sequence in this assay (Q9UQD0 whole entry, looked up, the tested form may be a part): as above

[11] = target: T2, Sodium channel protein type 8 subunit alpha; test: Modulation of recombinant human Nav1.6 C-terminal tail (1763 to 1976 residues) expressed in HEK293 cells assessed as long-term inactivation at depolarization cycle 2 at 10 uM incubated for 30 mins by whole cell patch clamp electrophysiology assay (reference value: 0.84 +/- 0.03); type: cell-based; details: filed as modulator
Target sequence in this assay (Q9UQD0 whole entry, looked up, the tested form may be a part): as above

[12] = target: T4, Fibroblast growth factor 14/SCN8A (Homo sapiens); test: as §2, with “1976 residues)-FGF14 (64 to 252” for “1976”, “residues) protein-protein interaction” for “residues)”, “-19.3” for “-50.1”, “1.3)” for “3.1 pA/pF)”; type: cell-based
In short: (§4)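 HEK-Nav1.6 cells transiently transfected with FGF14 using Lipofectamine 2000, then exposed at least 30 min to 10 μM compound or 0.1% DMSO in the pH 7.3 HEPES extracellular solution. Whole-cell patch clamp with Cs-methanesulfonate internal solution, 70–80% capacitance and series-resistance compensation. Test steps from −100 to +60 mV. Student's t-test used.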

[13] = target: T4, Fibroblast growth factor 14/SCN8A (Homo sapiens); test: Modulation of recombinant human Nav1.6 C-terminal tail (1763 to 1976 residues)-FGF14 (64 to 252 residues) protein-protein interaction expressed in HEK293 cells assessed as half activation voltage at 10 uM incubated for 30 mins by cell patch clamp electrophysiology assay (reference value: -21.4 +/- 1 mv); type: cell-based; in short: as §4
[14] = target: T4, Fibroblast growth factor 14/SCN8A (Homo sapiens); test: Modulation of recombinant human Nav1.6 C-terminal tail (1763 to 1976 residues)-FGF14 (64 to 252 residues) protein-protein interaction expressed in HEK293 cells assessed as steady state half inactivation voltage at 10 uM incubated for 30 mins by whole cell patch clamp electrophysiology assay (reference value: -55.1 +/- 2 mV); type: cell-based; in short: as §4
[15] = target: T2, Sodium channel protein type 8 subunit alpha; test: Modulation of recombinant human Nav1.6 C-terminal tail (1763 to 1976 residues) expressed in HEK293 cells assessed as steady state half inactivation voltage at 10 uM incubated for 30 mins by whole cell patch clamp electrophysiology assay (reference value: -62 +/- 1.3 mV); type: cell-based; in short: as §3
Target sequence in this assay (Q9UQD0 whole entry, looked up, the tested form may be a part): as above

HEK293 [16] = test: Cytotoxicity against HEK293 cells assessed as reduction in cell viability measured after 18 hrs by celltiter-blue assay; details: human, hek293, 18 h

T4 sequence (Q9UQD0 whole entry, looked up, one chain of several, the tested form may be a part): as the sequence (Q9UQD0 whole entry, looked up, the tested form may be a part) above

In the case of `COC(=O)[C@@H](NC(=O)[C@H](CCC(=O)OC(C)(C)C)NC(=O)[C@H](CC(C)C)NC(=O)[C@@H]1CCCN1C(=O)C12CC3CC(CC(C3)C1)C2)C(C)C` (Adamantane1carbonyl-PLE(OtBu)V-OMe), the Activity (HEK293 [1]) is reported as 4.7%, the inhibition (HEK293 [2]) is reported as “inactive” and the ΔTm [3] is reported as -2.27 °C. The ΔTm [4] was -4.64 °C, the Kd [5] was 4.05 µM and the Kd [6] was 16.4 µM. For the same compound, the K [7] was 6.23 10^4/M/s, the K [8] was 3.57 10^-3/s and the K [9] was 5.88 10^6/M/s. For the same compound, the Activity [10] was -25.8 pA/pF, the Activity [11] was 0.87 and the Activity [12] was -38.8 pA/pF. The Activity [13] was -21.6 mV, the Activity [14] was -65.6 mV and the Activity [15] was -55.2 mV. For the same compound, the Activity (HEK293 [16]) was “Non-Toxic”.
